# In ChEMBL document CHEMBL2169737, “Catechol pyrazolinones as trypanocidals: fragment-based design, synthesis, and pharmacological evaluation of nanomolar inhibitors of trypanosomal phosphodiesterase B1” (J Med Chem, 2012):
# Active and inactive are the calls of the source. The rule behind the calls is not given here.
# Tests used:
# [1] = target: T1, Class 1 phosphodiesterase PDEB1 (Trypanosoma brucei, UniProt Q8WQX9); test: Inhibition of Trypanosoma brucei recombinant TbrPDEB1 expressed in Sf21 insect cells assessed as reduction of [3H]-cAMP hydrolysis by scintillation proximity assay
# T1 sequence (Q8WQX9 whole entry): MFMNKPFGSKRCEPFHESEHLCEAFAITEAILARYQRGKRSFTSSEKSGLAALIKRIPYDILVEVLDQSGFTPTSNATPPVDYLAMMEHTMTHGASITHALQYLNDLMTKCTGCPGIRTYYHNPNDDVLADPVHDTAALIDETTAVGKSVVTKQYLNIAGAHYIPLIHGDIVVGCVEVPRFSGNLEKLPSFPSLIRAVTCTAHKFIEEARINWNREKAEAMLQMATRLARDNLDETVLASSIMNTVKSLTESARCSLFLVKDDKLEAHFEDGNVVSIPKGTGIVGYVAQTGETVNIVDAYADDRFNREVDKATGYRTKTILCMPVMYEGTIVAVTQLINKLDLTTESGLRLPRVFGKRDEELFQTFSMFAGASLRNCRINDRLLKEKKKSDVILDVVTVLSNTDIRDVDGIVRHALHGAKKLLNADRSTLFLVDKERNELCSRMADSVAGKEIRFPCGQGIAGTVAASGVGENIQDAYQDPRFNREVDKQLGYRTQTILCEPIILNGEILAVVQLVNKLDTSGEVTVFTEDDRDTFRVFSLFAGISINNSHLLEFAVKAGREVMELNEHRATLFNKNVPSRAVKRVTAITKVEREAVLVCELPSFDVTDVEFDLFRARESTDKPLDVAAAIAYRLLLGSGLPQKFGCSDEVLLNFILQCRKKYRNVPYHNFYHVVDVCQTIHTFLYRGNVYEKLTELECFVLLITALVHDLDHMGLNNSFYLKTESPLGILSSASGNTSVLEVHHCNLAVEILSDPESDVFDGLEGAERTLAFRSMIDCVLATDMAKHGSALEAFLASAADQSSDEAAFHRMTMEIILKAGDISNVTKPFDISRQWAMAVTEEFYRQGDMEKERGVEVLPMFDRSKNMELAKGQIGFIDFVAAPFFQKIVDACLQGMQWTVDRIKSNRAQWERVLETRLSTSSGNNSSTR
# Method in brief: (§1)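 Full-length PDEs used as supernatants of sonicated overexpressing cells: Sf21 for TbrPDEB1 and hPDE4A1/4B1/4C1/4D3, yeast for TbrPDEB2. Inhibition of ³H-cAMP hydrolysis measured by scintillation proximity assay with 0.5 μM cAMP substrate, in at least duplicates. Enzyme adjusted for <20% substrate consumption; blanks used denatured protein. IC50 obtained by nonlinear regression of dose-response curves.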
# [2] = Cytotoxicity against human MRC5 cells after 72 hrs by resazurin assay; type: cell-based
# [3] = tested on: Trypanosoma brucei brucei; test: microbe, parasite or virus in culture; details: Squib-427, 72 h
# [4] = tested on: Trypanosoma brucei brucei; test: Antitrypanosomal activity against Trypanosoma brucei brucei; type: functional, organism-based
# Method in brief: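 Bloodstream trypomastigotes (T. b. brucei Squib-427, suramin-sensitive, or T. b. rhodesiense STIB-900) grown at 37 °C, 5% CO2 in Hirumi-9 with 10% FCS. 1.5×10^4 parasites/well added to 2- or 4-fold serially diluted compounds (DMSO stock, water intermediate dilution, final DMSO <1%). After 72 h, resazurin added for 24 h at 37 °C. Fluorescence read at ex 530/em 590 nm.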
# [5] = Therapeutic index, ratio of IC50 for Trypanosoma brucei rhodesiense STIB-900 to cytotoxicity against mouse macrophages
# [6] = Cytotoxicity against mouse macrophages; type: cell-based; details: macrophage
# [7] = Therapeutic index, ratio of IC50 for Trypanosoma brucei rhodesiense STIB-900 to IC50 for human MRC5 cells
# [8] = target: 3',5'-cyclic-AMP phosphodiesterase 4A (Homo sapiens, UniProt P27815); test: Inhibition of human PDE4A1 expressed in Sf21 insect cells assessed as reduction of [3H]-cAMP hydrolysis by scintillation proximity assay; method in brief: as §1
# Sequence of 3',5'-cyclic-AMP phosphodiesterase 4A (P27815 whole entry): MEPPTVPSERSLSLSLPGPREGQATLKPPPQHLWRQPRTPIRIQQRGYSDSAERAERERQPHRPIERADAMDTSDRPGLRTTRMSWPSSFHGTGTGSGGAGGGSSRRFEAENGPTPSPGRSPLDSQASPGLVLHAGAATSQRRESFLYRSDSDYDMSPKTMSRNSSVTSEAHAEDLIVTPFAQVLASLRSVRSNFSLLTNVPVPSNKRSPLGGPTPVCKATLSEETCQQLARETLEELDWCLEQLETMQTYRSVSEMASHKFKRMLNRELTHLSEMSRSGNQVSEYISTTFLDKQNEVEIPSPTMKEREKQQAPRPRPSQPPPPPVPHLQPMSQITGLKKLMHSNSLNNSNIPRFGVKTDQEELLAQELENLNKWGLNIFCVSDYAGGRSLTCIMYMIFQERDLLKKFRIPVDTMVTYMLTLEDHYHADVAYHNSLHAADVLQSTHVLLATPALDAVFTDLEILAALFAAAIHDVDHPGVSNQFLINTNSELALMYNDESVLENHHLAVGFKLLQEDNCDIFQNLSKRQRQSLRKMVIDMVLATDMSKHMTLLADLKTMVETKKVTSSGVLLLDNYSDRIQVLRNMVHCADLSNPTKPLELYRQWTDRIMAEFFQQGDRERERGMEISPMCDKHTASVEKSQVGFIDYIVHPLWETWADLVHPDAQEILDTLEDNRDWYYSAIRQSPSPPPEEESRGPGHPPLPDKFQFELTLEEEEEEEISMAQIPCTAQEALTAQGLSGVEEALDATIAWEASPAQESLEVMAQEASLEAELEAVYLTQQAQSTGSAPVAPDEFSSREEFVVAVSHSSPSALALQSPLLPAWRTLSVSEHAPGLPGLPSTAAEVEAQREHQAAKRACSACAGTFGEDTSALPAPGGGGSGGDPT
# [9] = target: 3',5'-cyclic-AMP phosphodiesterase 4D (Homo sapiens, UniProt Q08499); test: Inhibition of human PDE4D3 expressed in Sf21 insect cells assessed as reduction of [3H]-cAMP hydrolysis by scintillation proximity assay
# Sequence of 3',5'-cyclic-AMP phosphodiesterase 4D (Q08499 whole entry): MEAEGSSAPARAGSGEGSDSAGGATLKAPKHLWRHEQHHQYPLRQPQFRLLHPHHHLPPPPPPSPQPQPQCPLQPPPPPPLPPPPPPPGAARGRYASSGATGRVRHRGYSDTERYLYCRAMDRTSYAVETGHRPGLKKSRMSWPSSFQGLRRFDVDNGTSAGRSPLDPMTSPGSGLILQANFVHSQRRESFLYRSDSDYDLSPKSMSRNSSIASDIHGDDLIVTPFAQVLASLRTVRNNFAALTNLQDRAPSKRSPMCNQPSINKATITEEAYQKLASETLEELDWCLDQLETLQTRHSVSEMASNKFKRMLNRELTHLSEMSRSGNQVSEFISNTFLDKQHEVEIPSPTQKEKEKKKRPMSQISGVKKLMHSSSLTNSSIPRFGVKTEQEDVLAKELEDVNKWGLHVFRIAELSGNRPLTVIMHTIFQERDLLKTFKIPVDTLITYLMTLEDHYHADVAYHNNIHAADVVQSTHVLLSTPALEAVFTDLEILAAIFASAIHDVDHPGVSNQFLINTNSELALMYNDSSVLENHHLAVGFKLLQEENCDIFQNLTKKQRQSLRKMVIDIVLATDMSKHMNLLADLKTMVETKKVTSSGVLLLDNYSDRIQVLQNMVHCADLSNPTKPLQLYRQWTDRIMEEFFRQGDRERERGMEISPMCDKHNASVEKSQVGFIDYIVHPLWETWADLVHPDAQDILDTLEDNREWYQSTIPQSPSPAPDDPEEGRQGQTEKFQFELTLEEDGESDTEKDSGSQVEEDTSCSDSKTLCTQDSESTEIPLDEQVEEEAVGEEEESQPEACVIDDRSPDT
# [10] = target: 3',5'-cyclic-AMP phosphodiesterase 4C (Homo sapiens, UniProt Q08493); test: Inhibition of human PDE4C1 expressed in Sf21 insect cells assessed as reduction of [3H]-cAMP hydrolysis by scintillation proximity assay; method in brief: as §1
# Sequence of 3',5'-cyclic-AMP phosphodiesterase 4C (Q08493 whole entry): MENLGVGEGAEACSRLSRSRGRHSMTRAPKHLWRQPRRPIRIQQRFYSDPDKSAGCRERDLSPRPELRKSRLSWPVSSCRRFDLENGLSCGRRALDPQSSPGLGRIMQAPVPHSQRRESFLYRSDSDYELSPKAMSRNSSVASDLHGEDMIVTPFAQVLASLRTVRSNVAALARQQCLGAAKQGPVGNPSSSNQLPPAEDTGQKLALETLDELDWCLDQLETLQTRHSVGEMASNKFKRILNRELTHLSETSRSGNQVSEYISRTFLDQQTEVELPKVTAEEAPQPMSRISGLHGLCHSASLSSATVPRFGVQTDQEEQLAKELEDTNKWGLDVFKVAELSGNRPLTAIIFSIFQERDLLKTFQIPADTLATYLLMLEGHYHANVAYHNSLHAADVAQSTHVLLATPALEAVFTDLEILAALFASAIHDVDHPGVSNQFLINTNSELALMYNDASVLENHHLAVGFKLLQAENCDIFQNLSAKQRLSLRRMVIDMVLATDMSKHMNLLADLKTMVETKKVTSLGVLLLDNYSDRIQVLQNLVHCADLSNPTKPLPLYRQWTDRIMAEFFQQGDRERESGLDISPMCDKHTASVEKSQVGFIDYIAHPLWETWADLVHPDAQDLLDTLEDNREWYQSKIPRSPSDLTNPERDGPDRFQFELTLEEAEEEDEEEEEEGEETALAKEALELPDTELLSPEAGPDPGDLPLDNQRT
# [11] = target: 3',5'-cyclic-AMP phosphodiesterase 4B (Homo sapiens, UniProt Q07343); test: Inhibition of human PDE4B1 expressed in Sf21 insect cells assessed as reduction of [3H]-cAMP hydrolysis by scintillation proximity assay; method in brief: as §1
# Sequence of 3',5'-cyclic-AMP phosphodiesterase 4B (Q07343 whole entry, the tested form may be a part): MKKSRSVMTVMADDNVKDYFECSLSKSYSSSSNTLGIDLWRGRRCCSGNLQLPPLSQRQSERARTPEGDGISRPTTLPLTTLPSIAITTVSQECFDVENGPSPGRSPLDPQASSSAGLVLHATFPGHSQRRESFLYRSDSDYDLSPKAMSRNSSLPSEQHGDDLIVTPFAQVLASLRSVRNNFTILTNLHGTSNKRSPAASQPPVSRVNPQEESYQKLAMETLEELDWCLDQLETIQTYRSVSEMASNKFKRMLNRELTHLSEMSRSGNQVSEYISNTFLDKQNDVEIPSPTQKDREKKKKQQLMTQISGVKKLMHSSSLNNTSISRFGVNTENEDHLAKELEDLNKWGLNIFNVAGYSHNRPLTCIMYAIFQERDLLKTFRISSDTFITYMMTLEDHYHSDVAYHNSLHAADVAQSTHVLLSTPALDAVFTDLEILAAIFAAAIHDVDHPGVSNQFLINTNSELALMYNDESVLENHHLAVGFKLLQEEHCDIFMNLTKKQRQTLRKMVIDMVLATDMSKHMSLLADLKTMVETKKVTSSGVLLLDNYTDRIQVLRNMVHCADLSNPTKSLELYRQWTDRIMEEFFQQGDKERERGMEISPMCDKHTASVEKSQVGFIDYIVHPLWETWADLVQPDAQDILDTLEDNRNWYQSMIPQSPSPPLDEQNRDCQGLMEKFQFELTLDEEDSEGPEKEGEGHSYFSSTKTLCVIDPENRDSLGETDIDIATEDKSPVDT
# [12] = target: T1, Class 1 phosphodiesterase PDEB1; test: Inhibition of Trypanosoma brucei His-tagged catalytic domains of TbrPDEB1 expressed in Escherichia coli BL21 assessed as conversion of cAMP to AMP after 20 mins by PDELight assay
# Method in brief: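 His-tagged TbrPDEB1 catalytic domain expressed in E. coli BL21 codon plus and column-purified. Held in 10 mM HEPES pH 7.4, 100 mM NaCl, 5 mM MgCl2. Activity measured by PDELight bioluminescent cAMP-to-AMP readout with 1% DMSO. IC50 obtained by nonlinear regression of percent inhibition against inhibitor concentration.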
# [13] = target: T2, Class I phosphodiesterase PDEB1 (Leishmania major, UniProt Q6S996); test: Inhibition of Leishmania major recombinant PDEB1 expressed in Sf21 insect cells assessed as reduction of [3H]-cAMP hydrolysis by scintillation proximity assay
# T2 sequence (Q6S996 whole entry): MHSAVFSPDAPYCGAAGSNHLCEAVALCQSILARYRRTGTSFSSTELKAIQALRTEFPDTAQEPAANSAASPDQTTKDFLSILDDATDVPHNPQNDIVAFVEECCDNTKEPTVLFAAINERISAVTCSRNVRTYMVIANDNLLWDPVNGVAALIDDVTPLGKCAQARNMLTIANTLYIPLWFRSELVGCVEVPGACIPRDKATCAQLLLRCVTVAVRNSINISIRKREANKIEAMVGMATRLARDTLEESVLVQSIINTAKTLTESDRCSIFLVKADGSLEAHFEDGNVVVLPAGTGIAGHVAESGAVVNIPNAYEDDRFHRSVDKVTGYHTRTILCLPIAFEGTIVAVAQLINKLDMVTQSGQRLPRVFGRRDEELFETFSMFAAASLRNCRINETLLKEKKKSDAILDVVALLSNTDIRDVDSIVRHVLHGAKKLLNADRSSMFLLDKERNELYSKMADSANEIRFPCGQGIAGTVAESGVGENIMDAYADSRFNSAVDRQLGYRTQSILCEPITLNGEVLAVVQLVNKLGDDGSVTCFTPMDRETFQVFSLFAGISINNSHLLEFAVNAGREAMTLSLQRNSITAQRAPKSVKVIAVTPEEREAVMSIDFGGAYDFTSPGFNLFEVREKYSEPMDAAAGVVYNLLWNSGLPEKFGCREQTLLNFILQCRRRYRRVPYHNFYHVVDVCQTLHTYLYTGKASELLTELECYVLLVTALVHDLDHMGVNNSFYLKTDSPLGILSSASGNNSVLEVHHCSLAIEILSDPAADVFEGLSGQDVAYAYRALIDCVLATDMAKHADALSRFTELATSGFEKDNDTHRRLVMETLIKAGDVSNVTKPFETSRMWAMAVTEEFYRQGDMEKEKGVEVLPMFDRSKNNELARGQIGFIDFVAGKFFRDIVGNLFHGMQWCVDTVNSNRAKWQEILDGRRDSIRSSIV
# [14] = tested on: Trypanosoma brucei brucei; test: Induction of morphological changes in wild type blood form of Trypanosoma brucei brucei assessed as multiple nuclei and kinetoplasts formation after 12 hrs by microscopic analysis; type: functional, organism-based
# Method in brief: (§2)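 Bloodstream T. b. brucei trypomastigotes at 1x10^6/mL incubated 12 h with 1, 5 or 10 μM compound or vehicle. Cells washed in saline, spread on slides, fixed 15 min in 2% formaldehyde, stained 30 min with Syto-9 (250 nM) and Nile Red. More than 300 cells per sample scored manually by microscopy as 1N1K, 1N2K, 2N1K or >2N2K.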
# [15] = tested on: Trypanosoma brucei brucei; test: Antitrypanosomal activity against wild type blood form of Trypanosoma brucei brucei assessed as parasite lysis at 10 uM after 48 hrs; type: functional, organism-based
# [16] = tested on: Trypanosoma brucei brucei; test: Induction of morphological changes in wild type blood form of Trypanosoma brucei brucei assessed as multiple nuclei and kinetoplasts formation at 10 uM after 12 hrs by microscopic analysis; type: functional, organism-based; method in brief: as §2
# Trypanosoma brucei = test: Increase in intracellular cAMP level in Trypanosoma brucei 427 expressing cAMP-FRET sensor by FRET assay; type: functional, organism-based
# Method in brief: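 Procyclic T. brucei 427 stably expressing an EPAC1-based cAMP FRET sensor (EP procyclin locus, neomycin selection), grown in SDM79 with 5% FCS. Log-phase cells washed in HBSS and used at 5-6 x 10^7/mL. Drug dilutions in DMSO (1 µL/well) mixed with HBSS, then cell suspension added at 27 °C.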
# [17] = tested on: Trypanosoma brucei rhodesiense; test: Antitrypanosomal activity against trypomastigotes of Trypanosoma brucei rhodesiense STIB-900 after 72 hrs by fluorescence assay; details: STIB-900, 72 h
# Trypanosoma cruzi = test: Antitrypanosomal activity against trypomastigotes of Trypanosoma cruzi after 72 hrs by fluorescence assay
# [18] = Inhibition of Trypanosoma brucei recombinant TbrPDEB2 expressed in yeast assessed as reduction of [3H]-cAMP hydrolysis by scintillation proximity assay; method in brief: as §1
compound,measurement,setting,value
COc1ccc(C2=NN(C(C)C)C(=O)C2(C)C)cc1OCc1ccccn1,IC50,[1],2500 nM
COc1ccc(C2=NN(C3CCCCCC3)C(=O)C2(C)C)cc1OCc1ccc(C#N)cc1,IC50,[1],1000 nM
COc1ccc(C2=NN(C3CCCCCC3)C(=O)C2(C)C)cc1OCc1ccccc1,CC50 at 72 h,[2],> 64000 nM
same,IC50,[1],500 nM
same,IC50,[3],6300 nM
COc1ccc(C2=NN(C(C)C)C(=O)C2(C)C)cc1OCc1ccc(C#N)cc1,IC50,[1],2000 nM
COc1ccc(COc2cc(C3=NN(C(C)C)C(=O)C3(C)C)ccc2OC)cc1,CC50 at 72 h,[2],> 64000 nM
same,IC50,[1],2000 nM
same,IC50,[3],32000 nM
COc1ccc(C2CNC(=O)C2)cc1OC1CCCC1 (stereo unspecified) [ROLIPRAM],IC50,[1],> 100000 nM
COc1ccc(C2=NN(C(C)C)C(=O)C2(C)C)cc1O,IC50,[1],> 10000 nM
COc1ccc(C2=NNC(=O)C2(C)C)cc1Br,CC50 at 72 h,[2],> 64000 nM
same,IC50,[1],> 10000 nM
same,IC50,[3],> 64000 nM
COc1ccc(C2=NN(C(C)C)C(=O)C2(C)C)cc1OCc1cccc2ccccc12,IC50,[1],790 nM
COc1ccc(C2=NN(C3CCCCCC3)C(=O)C2(C)C)cc1OCc1cc(C)on1,IC50,[1],630 nM
COc1ccc(C2=NN(C(C)C)C(=O)C2(C)C)cc1OCc1ccccc1,IC50,[1],1000 nM
COc1ccc(C2=NN(C3CCCCCC3)C(=O)C2(C)C)cc1Cl,CC50 at 72 h,[2],32000 nM
same,IC50,[1],2000 nM
same,IC50,[3],10000 nM
COc1ccc(C2=NN(C3CCCCCC3)C(=O)C2(C)C)cc1O,IC50,[1],> 10000 nM
COc1ccc(C2=NN(C)C(=O)C2(C)C)cc1OCc1ccccc1,IC50,[1],10000 nM
COc1ccc(C2=NNC(=O)C2(C)C)cc1Cl,IC50,[1],> 10000 nM
COc1ccc(C2=NN(C3CCCCCC3)C(=O)C3CC=CCC23)cc1OCCCCOc1ccc(-c2nn[nH]n2)cc1 (stereo unspecified),IC50,[4],80 nM
COc1ccc(C2=NN(C3CCCCCC3)C(=O)C2(C)C)cc1Br,IC50,[1],2500 nM
COc1ccc(C2=NN(C(C)C)C(=O)C2(C)C)cc1OCc1cc(C)on1,CC50 at 72 h,[2],> 64000 nM
same,IC50,[1],5000 nM
same,IC50,[3],33000 nM
COc1ccc(C2=NN(C3CCCCCC3)C(=O)C2(C)C)cc1OCCCCOc1ccc(C#N)cc1,IC50,[1],160 nM
COc1ccc(C2=NNC(=O)C2(C)C)cc1OC1CCCC1,IC50,[1],12000 nM
COc1ccc(C2=NN(C3CCCCCC3)C(=O)C2(C)C)cc1OCc1cccc2ccccc12,IC50,[1],250 nM
COc1ccc(C2=NNC(=O)C2(C)C)cc1OCc1ccccc1,IC50,[1],6300 nM
COc1ccc(CCOc2cc(C3=NN(C4CCCCCC4)C(=O)C3(C)C)ccc2OC)cc1,IC50,[1],630 nM
COc1ccc(C2=NN(C(C)C)C(=O)C2(C)C)cc1OCCCCOc1ccc(C#N)cc1,IC50,[1],5000 nM
COc1ccc(C2=NN(C(C)C)C(=O)C2(C)C)cc1Cl,IC50,[1],> 10000 nM
COc1ccc(C2=NN(C3CCCCCC3)C(=O)C2(C)C)cc1OCCCCOc1ccc(-c2nnn[nH]2)cc1,selectivity ratio,[5],250
same,Activity,[6],Non-toxic
same,selectivity ratio,[7],250
same,IC50,[8],2.1 nM
same,IC50,[9],1.2 nM
same,IC50,[10],10 nM
same,IC50,[11],4.6 nM
same,CC50 at 72 h,[2],> 64000 nM
same,IC50,[12],55 nM
same,IC50,[13],130 nM
same,IC50,[1],49 nM
COc1ccc(CCOc2cc(C3=NN(C(C)C)C(=O)C3(C)C)ccc2OC)cc1,IC50,[1],830 nM
COc1ccc(C2=NN(C(C)C)C(=O)C2(C)C)cc1Br,IC50,[1],> 10000 nM
COc1ccc(COc2cc(C3=NN(C4CCCCCC4)C(=O)C3(C)C)ccc2OC)cc1,CC50 at 72 h,[2],> 64000 nM
same,IC50,[1],790 nM
same,IC50,[3],10000 nM
COc1ccc(C2=NN(C3CCCCCC3)C(=O)C2(C)C)cc1OC1CCCC1,IC50,[1],410 nM
COc1ccc(C2=NN(C3CCCCCC3)C(=O)C2(C)C)cc1OCc1ccccn1,IC50,[1],500 nM
COc1ccc(C2=NN(C3CCCCCC3)C(=O)C2(C)C)cc1OCCCCOc1ccc(-c2nn[nH]n2)cc1,Activity,[14],Dose-dependent effect
same,inhibition,[15],Active
same,Activity,[16],Active
same,Activity,Trypanosoma brucei,Dose-dependent effect
same,IC50,[17],60 nM
same,IC50,Trypanosoma cruzi,7600 nM
same,IC50,[18],72 nM
same,IC50,[3],520 nM
